Reference: ChEMBL document CHEMBL5058577, “EUbOPEN Chemogenomics Library 2 (Multiplex)” (2022)

Test system: U2OS
Experiment: Multiplex assay against U2OS
Type: toxicity, cell-based
Conditions: human
Procedure, shortened: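 Per cents of healthy-nucleus cells form the tubulin, mitochondrial-mass and membrane-permeability phenotype values. Live cells were stained at seeding with Hoechst33342, BioTracker Green Microtubule Cytoskeleton Dye, MitoTracker Red and Annexin V Alexa Fluor 680. After compound addition they were imaged on a CQ1 microscope at 37°C and 5% CO2, and CellPathfinder machine-learning gating split them into Hoechst high-intensity objects or normal cells, normal cells into healthy, pyknosed or fragmented nuclei, and pyknosed cells into mitotic or apoptotic.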

[1] = 12 h, 1 µM, compound concentration 1 uM, replicate 1
[2] = 12 h, 1 µM, compound concentration 1 uM, replicate 2
[3] = 12 h, 10 µM, compound concentration 10 uM, replicate 1
[4] = 12 h, 10 µM, compound concentration 10 uM, replicate 2
[5] = 24 h, 1 µM, compound concentration 1 uM, replicate 1
[6] = 24 h, 1 µM, compound concentration 1 uM, replicate 2
[7] = 24 h, 10 µM, compound concentration 10 uM, replicate 1
[8] = 24 h, 10 µM, compound concentration 10 uM, replicate 2
[9] = 48 h, 1 µM, compound concentration 1 uM, replicate 1
[10] = 48 h, 1 µM, compound concentration 1 uM, replicate 2
[11] = 48 h, 10 µM, compound concentration 10 uM, replicate 1
[12] = 48 h, 10 µM, compound concentration 10 uM, replicate 2

Cc1sc2c(c1C)C(c1ccc(Cl)cc1)=N[C@@H](CC(=O)NCCCCCCCCNC(=O)COc1cccc3c1C(=O)N(C1CCC(=O)NC1=O)C3=O)c1nnc(C)n1-2 (stereo partly specified)
Population Apoptotic (%) [1]: 93% | Population Fragmented Nuclei (%) [1]: 43% | Population Healthy Nuclei (%) [1]: 49% | Population Hoechst High Intensity Objects (%) [1]: 11% | Population Membrane Permeable-Phenotype (%) [1]: 9% | Population Mitochondria Different-Phenotype (%) [1]: 4% | Population Mitotic Cells (%) [1]: 6% | Population Normal (%) [1]: 88% | Population Pyknosed Nuclei (%) [1]: 6% | Population Tubulin-Different-Phenotype (%) [1]: 5% | Total Cell Count [1]: 269 | Population Apoptotic (%) [2]: 87% | Population Fragmented Nuclei (%) [2]: 13% | Population Healthy Nuclei (%) [2]: 80% | Population Hoechst High Intensity Objects (%) [2]: 0% | Population Membrane Permeable-Phenotype (%) [2]: 5% | Population Mitochondria Different-Phenotype (%) [2]: 1% | Population Mitotic Cells (%) [2]: 12% | Population Normal (%) [2]: 99% | Population Pyknosed Nuclei (%) [2]: 5% | Population Tubulin-Different-Phenotype (%) [2]: 3% | Total Cell Count [2]: 136 | Population Apoptotic (%) [3]: 86% | Population Fragmented Nuclei (%) [3]: 31% | Population Healthy Nuclei (%) [3]: 55% | Population Hoechst High Intensity Objects (%) [3]: 5% | Population Membrane Permeable-Phenotype (%) [3]: 2% | Population Mitochondria Different-Phenotype (%) [3]: 4% | Population Mitotic Cells (%) [3]: 13% | Population Normal (%) [3]: 94% | Population Pyknosed Nuclei (%) [3]: 13% | Population Tubulin-Different-Phenotype (%) [3]: 0% | Total Cell Count [3]: 233 | Population Apoptotic (%) [4]: 100% | Population Fragmented Nuclei (%) [4]: 19% | Population Healthy Nuclei (%) [4]: 75% | Population Hoechst High Intensity Objects (%) [4]: 0% | Population Membrane Permeable-Phenotype (%) [4]: 17% | Population Mitochondria Different-Phenotype (%) [4]: 12% | Population Mitotic Cells (%) [4]: 0% | Population Normal (%) [4]: 99% | Population Pyknosed Nuclei (%) [4]: 4% | Population Tubulin-Different-Phenotype (%) [4]: 12% | Total Cell Count [4]: 117 | Population Apoptotic (%) [5]: 100% | Population Fragmented Nuclei (%) [5]: 42% | Population Healthy Nuclei (%) [5]: 51% | Population Hoechst High Intensity Objects (%) [5]: 11% | Population Membrane Permeable-Phenotype (%) [5]: 8% | Population Mitochondria Different-Phenotype (%) [5]: 3% | Population Mitotic Cells (%) [5]: 0% | Population Normal (%) [5]: 88% | Population Pyknosed Nuclei (%) [5]: 6% | Population Tubulin-Different-Phenotype (%) [5]: 5% | Total Cell Count [5]: 297 | Population Apoptotic (%) [6]: 92% | Population Fragmented Nuclei (%) [6]: 12% | Population Healthy Nuclei (%) [6]: 80% | Population Hoechst High Intensity Objects (%) [6]: 2% | Population Membrane Permeable-Phenotype (%) [6]: 5% | Population Mitochondria Different-Phenotype (%) [6]: 2% | Population Mitotic Cells (%) [6]: 7% | Population Normal (%) [6]: 97% | Population Pyknosed Nuclei (%) [6]: 7% | Population Tubulin-Different-Phenotype (%) [6]: 4% | Total Cell Count [6]: 174 | Population Apoptotic (%) [7]: 100% | Population Fragmented Nuclei (%) [7]: 34% | Population Healthy Nuclei (%) [7]: 53% | Population Hoechst High Intensity Objects (%) [7]: 8% | Population Membrane Permeable-Phenotype (%) [7]: 4% | Population Mitochondria Different-Phenotype (%) [7]: 5% | Population Mitotic Cells (%) [7]: 0% | Population Normal (%) [7]: 91% | Population Pyknosed Nuclei (%) [7]: 12% | Population Tubulin-Different-Phenotype (%) [7]: 2% | Total Cell Count [7]: 245 | Population Fragmented Nuclei (%) [8]: 27% | Population Healthy Nuclei (%) [8]: 65% | Population Hoechst High Intensity Objects (%) [8]: 0% | Population Membrane Permeable-Phenotype (%) [8]: 21% | Population Mitochondria Different-Phenotype (%) [8]: 9% | Population Normal (%) [8]: 99% | Population Pyknosed Nuclei (%) [8]: 7% | Population Tubulin-Different-Phenotype (%) [8]: 14% | Total Cell Count [8]: 130 | Population Apoptotic (%) [9]: 91% | Population Fragmented Nuclei (%) [9]: 35% | Population Healthy Nuclei (%) [9]: 53% | Population Hoechst High Intensity Objects (%) [9]: 10% | Population Membrane Permeable-Phenotype (%) [9]: 6% | Population Mitochondria Different-Phenotype (%) [9]: 1% | Population Mitotic Cells (%) [9]: 8% | Population Normal (%) [9]: 89% | Population Pyknosed Nuclei (%) [9]: 10% | Population Tubulin-Different-Phenotype (%) [9]: 2% | Total Cell Count [9]: 353 | Population Apoptotic (%) [10]: 90% | Population Fragmented Nuclei (%) [10]: 12% | Population Healthy Nuclei (%) [10]: 79% | Population Hoechst High Intensity Objects (%) [10]: 1% | Population Membrane Permeable-Phenotype (%) [10]: 4% | Population Mitotic Cells (%) [10]: 9% | Population Normal (%) [10]: 98% | Population Pyknosed Nuclei (%) [10]: 7% | Population Tubulin-Different-Phenotype (%) [10]: 1% | Total Cell Count [10]: 270 | Population Apoptotic (%) [11]: 100% | Population Fragmented Nuclei (%) [11]: 36% | Population Healthy Nuclei (%) [11]: 51% | Population Hoechst High Intensity Objects (%) [11]: 7% | Population Membrane Permeable-Phenotype (%) [11]: 9% | Population Mitochondria Different-Phenotype (%) [11]: 4% | Population Mitotic Cells (%) [11]: 0% | Population Normal (%) [11]: 92% | Population Pyknosed Nuclei (%) [11]: 12% | Population Tubulin-Different-Phenotype (%) [11]: 4% | Total Cell Count [11]: 289 | Population Fragmented Nuclei (%) [12]: 25% | Population Healthy Nuclei (%) [12]: 70% | Population Hoechst High Intensity Objects (%) [12]: 2% | Population Membrane Permeable-Phenotype (%) [12]: 10% | Population Normal (%) [12]: 97% | Population Pyknosed Nuclei (%) [12]: 4% | Population Tubulin-Different-Phenotype (%) [12]: 7% | Total Cell Count [12]: 179
